Reference: ChEMBL document CHEMBL1159121, “Synthesis, in vitro structure-activity relationship, and in vivo studies of 2-arylthiazolidine-4-carboxylic acid amides as anticancer agents” (Bioorg Med Chem, 2010)
pIC50: −log10 of the molar value.

How the values were obtained:
MOLT-4 = test: Growth inhibition of human MOLT4 cells; assay type: functional
DU-145 = test: Growth inhibition of human DU145 cells; assay type: functional
A498 = test: Growth inhibition of human A498 cells; assay type: functional
UO-31 = test: Growth inhibition of human UO31 cells; assay type: functional
OVCAR-4 = test: Growth inhibition of human OVCAR4 cells; assay type: functional
NCI/ADR-RES = test: Growth inhibition of human NCI/ADR-RES cells; assay type: functional
OVCAR-3 = test: Growth inhibition of human OVCAR-3 cells; assay type: functional
BT-549 = test: Growth inhibition of human BT549 cells; assay type: functional
RH7777 = test: Cytotoxicity against rat RH7777 cells after 96 hrs by SRB assay; assay type: cell-based; conditions: RH7777, 96 h
Procedure, shortened: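 Prostate lines in RPMI1640/10% FBS; RH7777 in DMEM/10% FBS. Cells TCA-fixed, stained with 0.4% SRB, absorbance read at 540 nm. IC50 from nonlinear regression of % survival against concentration.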

NCI-H522 = test: Growth inhibition of human NCI-H522 cells; assay type: functional
SK-MEL-5 = test: Growth inhibition of human SK-MEL-5 cells; assay type: functional
UACC-257 = test: Growth inhibition of human UACC257 cells; assay type: functional
UACC-62 = test: Growth inhibition of human UACC62 cells; assay type: functional
U-251 = test: Growth inhibition of human U251 cells; assay type: functional
IGROV-1 = test: Growth inhibition of human IGROV1 cells; assay type: functional
NCI-H23 = test: Growth inhibition of human NCI-H23 cells; assay type: functional
[1] = Antiproliferative activity against mouse B16-F1 cells after 48 hrs by SRB assay; assay type: functional, cell-based; conditions: B16-F1, 48 h
Procedure, shortened: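 Melanoma lines and control fibroblasts grown at 37 °C, 5% CO2, then exposed to a wide concentration range for 48 h in round-bottom 96-well plates. Fixed with 10% TCA, stained with SRB, protein read at 560 nm. IC50 (50% growth inhibition versus untreated) obtained by nonlinear regression.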

SNB-19 = test: Growth inhibition of human SNB19 cells; assay type: functional
SK-OV-3 = test: Growth inhibition of human SKOV3 cells; assay type: functional
HCT-15 = test: Growth inhibition of human HCT15 cells; assay type: functional
PC-3 = test: Growth inhibition of human PC3 cells; assay type: functional
[2] = read-out: LC50 (the source's name)

Compound: CCCCCCCCCCCCCCCCCCNC(=O)[C@@H]1CSC(c2ccccc2)N1 (mixture of isomers)
- GI50 (MOLT-4): 0.86 µM
- TGI (MOLT-4): 2.43 µM
- CC50 (MOLT-4; [2]): 6.51 µM
- GI50 (DU-145): 3.78 µM
- TGI (DU-145): 15.7 µM
- CC50 (DU-145; [2]): 39.6 µM
- GI50 (A498): 2.73 µM
- TGI (A498): 5.3 µM
- CC50 (A498; [2]): 11.5 µM
- GI50 (UO-31): 2.31 µM
- TGI (UO-31): 5.38 µM
- CC50 (UO-31; [2]): 16.3 µM
- GI50 (OVCAR-4): 2.61 µM
- TGI (OVCAR-4): 5.41 µM
- CC50 (OVCAR-4; [2]): 17.5 µM
- GI50 (NCI/ADR-RES): 2.02 µM
- TGI (NCI/ADR-RES): 3.85 µM
- CC50 (NCI/ADR-RES; [2]): 7.37 µM
- GI50 (OVCAR-3): 4.27 µM
- TGI (OVCAR-3): 16.2 µM
- CC50 (OVCAR-3; [2]): 80.2 µM
- GI50 (BT-549): 0.84 µM
- TGI (BT-549): 2.06 µM
- CC50 (BT-549; [2]): 4.54 µM
- pIC50 (RH7777): < 4.70
- GI50 (NCI-H522): 3.52 µM
- TGI (NCI-H522): 12.3 µM
- CC50 (NCI-H522; [2]): > 100 µM
- GI50 (SK-MEL-5): 1.92 µM
- TGI (SK-MEL-5): 3.63 µM
- CC50 (SK-MEL-5; [2]): 6.87 µM
- GI50 (UACC-257): 2.13 µM
- TGI (UACC-257): 4.23 µM
- CC50 (UACC-257; [2]): 8.4 µM
- GI50 (UACC-62): 2.14 µM
- TGI (UACC-62): 3.78 µM
- CC50 (UACC-62; [2]): 6.68 µM
- GI50 (U-251): 1.8 µM
- TGI (U-251): 3.19 µM
- CC50 (U-251; [2]): 5.65 µM
- GI50 (IGROV-1): 2.3 µM
- TGI (IGROV-1): 5.47 µM
- CC50 (IGROV-1; [2]): 18.9 µM
- GI50 (NCI-H23): 1.84 µM
- TGI (NCI-H23): 3.36 µM
- CC50 (NCI-H23; [2]): 6.17 µM
- pIC50 [1]: 4.81
- GI50 (SNB-19): 2.03 µM
- TGI (SNB-19): 3.66 µM
- CC50 (SNB-19; [2]): 6.6 µM
- GI50 (SK-OV-3): 2.9 µM
- TGI (SK-OV-3): 5.65 µM
- CC50 (SK-OV-3; [2]): 18.6 µM
- GI50 (HCT-15): 10.9 µM
- TGI (HCT-15): 22.7 µM
- CC50 (HCT-15; [2]): 47.7 µM
- GI50 (PC-3): 2.97 µM
- TGI (PC-3): 10.7 µM
- CC50 (PC-3; [2]): 32.8 µM
